No end group written: not given here.
Target: HLA-B*3501 (Homo sapiens, UniProt P01889, A329T/A93T/A95T/C349S/D201E/D98Y/E176V/E187L/E204Q/E69T/I218V/K202T/L119I/Q94N/R155S/R180L/S121R/S35A/S48A/T118I/V127L/V306I/V36M/Y140S/Y91F)
Assay type: binding
Outline: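 Human 721.221 cells expressing HLA-B*3501 were stripped of bound peptides with mild acid (pH 3.2). They were incubated overnight at 4°C with fluorescein-labelled reference peptide LPSC(FL)ADVEF (250 nM fixed) plus competitor peptides (>80% HPLC purity) from 50 to 0.09 μM. After washing, bound labelled peptide was measured by flow cytometry. IC50 (50% inhibition of reference binding) was taken from exponential regression curves.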

Molecule: CC(C)C[C@H](NC(=O)CNC(=O)[C@@H](NC(=O)[C@@H](NC(=O)[C@H](C)NC(=O)[C@@H]1CCCN1C(=O)[C@@H](N)CC(C)C)C(C)C)C(C)C)C(=O)N[C@@H](CO)C(=O)N1CCC[C@H]1C(=O)NCC(=O)N[C@@H](CCC(=O)O)C(=O)N[C@@H](CCC(N)=O)C(=O)N[C@@H](CCC(=O)O)C(=O)N[C@@H](Cc1ccc(O)cc1)C(=O)O [LPAVVGLSPGEQEY]
- IC50: 3100 nM

Molecule: APAVVGLSPGEQEY [APAVVGLSPGEQEY]
- IC50: 2800 nM

Molecule: FPSDSWCYF [FPSDSWCYF, reference compound]
- IC50: 4100 nM

Molecule: LAAVVGLSAGEQEY [LAAVVGLSAGEQEY]
- IC50: 1700 nM

Molecule: LAAVVGLSPGEQEY [LAAVVGLSPGEQEY]
- IC50: 2600 nM

Molecule: LGAVVGLSPGEQEY [LGAVVGLSPGEQEY]
- IC50: 17400 nM

Molecule: LMAVVGLSPGEQEY [LMAVVGLSPGEQEY]
- IC50: 6500 nM

Molecule: LPAVVGASPGEQEY [LPAVVGASPGEQEY]
- IC50: 1300 nM

Molecule: LPAVVGLSAGEQEY [LPAVVGLSAGEQEY]
- IC50: 1100 nM

Molecule: LWAVVGLSPGEQEY [LWAVVGLSPGEQEY]
- IC50: 4700 nM

From paper PMC2193327 (The Journal of Experimental Medicine, 2001)
